# Source: ChEMBL document CHEMBL1124097, “9-(2-Fluorobenzyl)-6-(alkylamino)-9H-purines. A new class of anticonvulsant agents” (1988)
# Assays:
# Assay type in all cases: functional
# Rattus norvegicus [1] = experiment: Anticonvulsant activity against maximal electroshock-induced seizures in rats after ip administration at 25 mg/kg (compared to standard); conditions: route intraperitoneal
# Rattus norvegicus [2] = experiment: Anticonvulsant activity against maximal electroshock-induced seizures in rats after intraperitoneal administration.; conditions: ip
# How it was run: (§1)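 Male Sprague-Dawley rats were protected against maximal electroshock-induced seizures. The ED50 is the dose that protects 50% of animals from the hind-limb extensor component, calculated by the method of Miller. For ED50s given with standard error, at least 12 animals per dose level and four doses per compound were used. Otherwise, three doses with six animals per point were used.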
# Rattus norvegicus [3] = experiment: Anticonvulsant activity against maximal electroshock-induced seizures in rats after oral administration; how it was run: as §1
SMILES,inhibition in vivo at 25 mg/kg (Rattus norvegicus [1]) [%],ED50 (Rattus norvegicus [2]) [mg/kg],ED50 (Rattus norvegicus [3]) [mg/kg]
CNc1ncnc2c1ncn2Cc1cccc(OCc2ccccc2)c1,17,–,–
Fc1ccccc1Cn1cnc2c(NC3CCC3)ncnc21,–,33,–
CNc1ncnc2c1ncn2Cc1c(F)cccc1F,–,–,2.7
CNc1ncnc2c1ncn2Cc1ccc(N)cc1,–,25,–
CC(C)(C)Nc1ncnc2c1ncn2Cc1ccccc1F,–,> 50,–
CNc1ncnc2c1ncn2Cc1ccccc1C(F)(F)F,–,20,–
CNc1ncnc2c1ncn2Cc1c(F)cccc1Cl,–,12.5,–
CN(C)c1ncnc2c1ncn2Cc1c(F)cccc1Cl,–,5,10
CNc1ncnc2c1ncn2Cc1ccccc1C,–,10,25
CNc1ncnc2c1ncn2Cc1ccccc1,–,5,12
CNc1ncnc2c1ncn2Cc1cccc(F)c1,–,7,–
CNc1ncnc2c1ncn2Cc1ccc(F)cc1F,–,20,–
Nc1ncnc2c1ncn2Cc1ccccc1F,–,4.5,12
CNc1ncnc2c1ncn2Cc1cccc(O)c1,0,–,–
Fc1ccccc1Cn1cnc2c(N3CCCC3)ncnc21,–,12.5,35
CNc1ncnc2c1ncn2Cc1cccc(F)c1F,–,18,> 50
Fc1ccccc1Cn1cnc2c(N3CCC3)ncnc21,–,> 50,–
CN(C)c1ncnc2c1ncn2Cc1ccccc1,–,6,12
CNc1ncnc2c1ncn2Cc1ccccc1Cl,–,6.2,12.5
CNc1ncnc2c1ncn2Cc1ccc(F)cc1,33,–,–
CNc1ncnc2c1ncn2Cc1ccc([N+](=O)[O-])cc1,0,–,–
CN(C=O)c1ncnc2c1ncn2Cc1ccccc1F,–,11,25
O=C1NC(=O)C(c2ccccc2)(c2ccccc2)N1 [PHENYTOIN],–,9.6,–
